Assays:
[1] = Dissociation constant, pKa of the compound; assay type: physicochemical
How it was run: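 pKa was measured by potentiometric titration; calculated pKa values were also given from a pKa database.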

[2] = Plasma clearance in Sprague-Dawley rat at 2 mg/kg, iv; assay type: ADME, organism-based; design: dose 2 mg/kg, route intravenous
[3] = Half life in Sprague-Dawley rat at 2 mg/kg, iv; assay type: ADME, organism-based; design: dose 2 mg/kg, route intravenous; settings: in vivo
[4] = AUC in Sprague-Dawley rat at 10 mg/kg, po; assay type: ADME, organism-based; design: dose 10 mg/kg, route oral; settings: plasma
[5] = AUC in Sprague-Dawley rat at 1 mg/kg, po; assay type: ADME, organism-based; design: dose 1 mg/kg, route oral; settings: plasma
[6] = AUC in Sprague-Dawley rat at 0.3 mg/kg, po; assay type: ADME, organism-based; design: dose 0.3 mg/kg, route oral; settings: plasma
[7] = Cmax in Sprague-Dawley rat at 10 mg/kg, po; assay type: ADME, organism-based; design: dose 10 mg/kg, route oral; settings: in vivo
[8] = Cmax in Sprague-Dawley rat at 1 mg/kg, po; assay type: ADME, organism-based; design: dose 1 mg/kg, route oral; settings: in vivo
[9] = Oral bioavailability in Sprague-Dawley rat at 10 mg/kg; assay type: ADME, organism-based; settings: in vivo
[10] = Plasma clearance in Beagle dog at 1 mg/kg, iv; assay type: ADME, organism-based, Canis lupus familiaris; design: dose 1 mg/kg, route intravenous
[11] = Half life in Beagle dog at 1 mg/kg, iv; assay type: ADME, organism-based, Canis lupus familiaris; design: dose 1 mg/kg, route intravenous; settings: in vivo
[12] = AUC in Beagle dog at 3 mg/kg, po; assay type: ADME, organism-based, Canis lupus familiaris; design: dose 3 mg/kg, route oral; settings: plasma
[13] = Cmax in Beagle dog at 3 mg/kg, po; assay type: ADME, organism-based, Canis lupus familiaris; design: dose 3 mg/kg, route oral; settings: in vivo
[14] = Oral bioavailability in Beagle dog at 3 mg/kg; assay type: ADME, organism-based, Canis lupus familiaris; settings: in vivo
[15] = Plasma clearance in rhesus monkey at 1 mg/kg, iv; assay type: ADME, organism-based, Macaca mulatta; design: dose 1 mg/kg, route intravenous
[16] = Half life in rhesus monkey at 1 mg/kg, iv; assay type: ADME, organism-based, Macaca mulatta; design: dose 1 mg/kg, route intravenous; settings: in vivo
[17] = AUC in rhesus monkey at 3 mg/kg, po; assay type: ADME, organism-based, Macaca mulatta; design: dose 3 mg/kg, route oral; settings: plasma
[18] = Cmax in rhesus monkey at 3 mg/kg, po; assay type: ADME, organism-based, Macaca mulatta; design: dose 3 mg/kg, route oral; settings: in vivo
[19] = Oral bioavailability in rhesus monkey at 3 mg/kg; assay type: ADME, organism-based, Macaca mulatta; settings: in vivo
[20] = Ratio of drug level from brain to plasma in rat at 10 mg/kg, po after 9 hrs; assay type: ADME, organism-based; design: dose 10 mg/kg, route oral
How it was run: (§1)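 Rats given a single oral 10 mpk dose; brain, plasma and CSF levels measured; brain/plasma and CSF/plasma concentration ratios taken at 9 h after oral dosing.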

[21] = Ratio of drug level from cerebrospinal fluid to plasma in rat at 10 mg/kg, po after 9 hrs; assay type: ADME, organism-based, CSF/Plasma; design: dose 10 mg/kg, route oral; how it was run: as §1
[22] = Bioavailability in Wistar albino rat; assay type: ADME, organism-based; settings: in vivo

Compound `CC(C)(C)NC(=O)CN1CCC(CNC(=O)c2cc(Cl)cc(Cl)c2)CC1` has a pKa [1] of 7.6.

For `CC(C)(C)CCN1CC[C@H](CNC(=O)c2cc(Cl)cc(Cl)c2)[C@H](F)C1`, the pKa [1] was 7.9, the clearance [2] was 41 mL/min/kg and the half-life [3] was 4.9 h. For the same compound, the AUC [4] was 3.1 µM·h, the AUC [5] was 0.19 µM·h and the AUC [6] was 0.01 µM·h. It also gave a Cmax [7] of 432 nM, a Cmax [8] of 33 nM and a bioavailability [9] of 30%. It also gave a clearance [10] of 9.1 mL/min/kg, a half-life [11] of 10.8 h and an AUC [12] of 9.5 µM·h. The Cmax [13] was 1180 nM, the bioavailability [14] was 67% and the clearance [15] was 9.6 mL/min/kg. For the same compound, the half-life [16] was 4.6 h, the AUC [17] was 2.4 µM·h and the Cmax [18] was 184 nM. The bioavailability [19] was 18%, the Kp at 9 h [20] was 9 and the Kp at 9 h [21] was 0.14.

With `CC1(C)C[C@@H](CN2CCC(F)(CNC(=O)c3cc(Cl)cc(Cl)c3)CC2)CCO1` the pKa [1] was 7.9.

Work on `CC(C)(C)C(=O)CN1CCC(CNC(=O)c2cc(Cl)cc(Cl)c2)CC1` yielded a pKa [1] of 8.

Work on `CC(C)(C)C(O)CN1CCC(CNC(=O)c2cc(Cl)cc(Cl)c2)CC1` (stereo not drawn) yielded a pKa [1] of 9.2.

`CC(C)(C)CCN1CCC(CNC(=O)c2cc(Cl)cc(Cl)c2)CC1` showed a bioavailability [22] of 100% and a pKa [1] of 8.7.

`CC(C)(C)CCN1CC[C@@H](CNC(=O)c2cc(Cl)cc(Cl)c2)[C@H](F)C1` (relative stereo) showed a pKa [1] of 6.7.

From ChEMBL document CHEMBL1140166, “Discovery of 1,4-substituted piperidines as potent and selective inhibitors of T-type calcium channels” (J Med Chem, 2008)
